Format in all cases: functional
The test system of one assay is HCT-15. Description: Antiproliferative activity against human HCT-15 cells assessed as reduction in cell growth. The procedure, abridged:
(§1)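 NCI five-dose testing across the 58-line panel gives GI50, TGI and LC50 for each line. Subpanel lines report mean GI50 for each of the nine cancer types.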

The next assay relates to MDA-MB-468. Description: Antiproliferative activity against human MDA-MB-468 cells assessed as reduction in cell growth. The procedure, abridged: as §1
A further assay concerns K562. Description: Antiproliferative activity against human K562 cells assessed as reduction in cell growth. The procedure, abridged: as §1
In a further assay the test system is SK-MEL-5. Description: Antiproliferative activity against human SK-MEL-5 cells assessed as reduction in cell growth. Summed up: as §1
A further assay relates to HOP-92. The experiment in a line: Antiproliferative activity against human HOP-92 cells assessed as reduction in cell growth. Summed up: as §1
The next assay relates to PC-3. Description: Antiproliferative activity against human PC-3 cells assessed as reduction in cell growth. The procedure, abridged: as §1
In the next assay the test system is COLO 205. Description: Antiproliferative activity against human COLO 205 cells assessed as reduction in cell growth. The procedure, abridged:
as §1

The subject of the next assay is SNB-75. Description: Antiproliferative activity against human SNB-75 cells assessed as reduction in cell growth. The procedure, abridged: as §1
A further assay relates to NCI/ADR-RES. Description: Antiproliferative activity against human NCI/ADR-RES cells assessed as reduction in cell growth. The procedure, abridged: as §1
Another assay has as its system RXF 393. Description: Antiproliferative activity against human RXF 393 cells assessed as reduction in cell growth. The procedure, abridged: as §1
For assay [1], the system named is Panel leukemia (Carcinoma cell lines). Description: Antiproliferative activity against human Panel leukemia (5 Carcinoma cell lines) assessed as reduction in mean cell growth. Summed up: as §1
For assay [2], the system named is Panel breast (Carcinoma cell lines). The experiment in a line: Antiproliferative activity against human Panel breast (6 Carcinoma cell lines) assessed as reduction in mean cell growth. The procedure, abridged: as §1
Assay [3] can be described thus: Antiproliferative activity against human Panel non-small cell lung cancer (8 Carcinoma cell lines) assessed as reduction in mean cell growth. Conditions: Non-small cell lung cancer cell line. Summed up: as §1
The test system of assay [4] is Panel melanoma (Carcinoma cell lines). The experiment in a line: Antiproliferative activity against human Panel melanoma (9 Carcinoma cell lines) assessed as reduction in mean cell growth. Summed up: as §1
Assay [5] in a line: Antiproliferative activity against human Panel NCI-58 (58 Carcinoma cell lines) assessed as reduction in mean cell growth at 10 uM. Also noted: scale not given: the % may be the effect or the level left. Summed up:
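NCI 58-cell-line screen covering leukemia, NSCLC, colon, CNS, melanoma, ovarian, renal, prostate and breast lines. Compounds given once at […] (micromolar per the line). Percent inhibition taken as 100 minus growth percent. Panel line reports the mean over all 58 lines.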

For assay [6], the system named is Panel CNS (Carcinoma cell lines). The experiment in a line: Antiproliferative activity against human Panel CNS (6 Carcinoma cell lines) assessed as reduction in mean cell growth. The procedure, abridged: as §1
Assay [7] relates to Panel renal (Carcinoma cell lines). The experiment in a line: Antiproliferative activity against human Panel renal (8 Carcinoma cell lines) assessed as reduction in mean cell growth. The procedure, abridged:
as §1

For assay [8], the system named is Panel ovarian (Carcinoma cell lines). Description: Antiproliferative activity against human Panel ovarian (7 Carcinoma cell lines) assessed as reduction in mean cell growth. Summed up: as §1
In assay [9] the test system is Panel colon (Carcinoma cell lines). Description: Antiproliferative activity against human Panel colon (7 Carcinoma cell lines) assessed as reduction in mean cell growth. Summed up: as §1
For assay [10], the system named is Panel prostate (Carcinoma cell lines). The experiment in a line: Antiproliferative activity against human Panel prostate (2 Carcinoma cell lines) assessed as reduction in mean cell growth. The procedure, abridged: as §1

What is called GI50 is the concentration that inhibits growth by half. As for `COc1cccc(-c2nn(-c3ccccc3)cc2-c2ccnc(NCCCNC(=O)c3cccc(C(F)(F)F)c3)c2)c1`, the GI50 was determined as 3.4 µM in the assay on HCT-15; 1950 nM in the assay with MDA-MB-468; 3.69 µM in the assay on K562; 1540 nM with SK-MEL-5; 2480 nM in the assay with HOP-92; 3.18 µM in the assay with PC-3. Moreover, the GI50 stood at 3.33 µM in the assay with COLO 205, 17 µM in the assay with SNB-75, 3.54 µM in the assay on NCI/ADR-RES and 2200 nM with RXF 393.

In the case of `COc1cccc(-c2nn(-c3ccccc3)cc2-c2ccnc(NCCNC(=O)Nc3ccc(Cl)c(Cl)c3)c2)c1`, the GI50 in [1] is 3.4 µM; in assay [2], 3.35 µM; in assay [3], 3.02 µM; in [4] it was 4.15 µM; in assay [6] it was 7.19 µM; in assay [7] it was 4.63 µM. Moreover, the GI50 in [8] was determined as 4.72 µM; in assay [9], 3.73 µM; in assay [10], 5.95 µM. Also, the Activity in assay [5] is more than 80%.

The values above are taken from ChEMBL document CHEMBL5257027 (Eur J Med Chem, 2016).
